Data on 2 compounds can be found in ChEMBL document CHEMBL4024769, “Synthesis and Investigation of Photophysical and Biological Properties of Novel S-Containing Bacteriopurpurinimides” (J Med Chem, 2017).

The nature of series [1]: Phototoxicity against mouse S37 cells implanted in F1 mouse assessed as tumor growth inhibition at 2.5 mg/kg, iv preincubated for 15 mins with subsequent 150 J/cm2 irradiation measured on day 20 post irradiation relative to control. Type of series: functional. The settings on record: S37, light or radiation study, read-out: TGI. An outline of the steps: (§1)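 S37 sarcoma mice treated on day 7 of tumor growth with compound iv; tumors 140–160 mm3 beforehand, droperidol 0.25 mg ip as anesthetic. LED irradiation at 800 ± 21 nm, 100 mW/cm2, 150 J/cm2, given 15 or 30 min after dosing. Controls got iv 0.9% NaCl. Volume = d1×d2×d3×0.52; TGI = […]×100%.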

Series [2] in a line: Drug uptake in spleen tumor of F1 mouse implanted with mouse S37 cells assessed as normalized fluorescence at 2.5 mg/kg, iv measured after 24 hrs post injection in presence of He-Ne laser radiation by local fluorescence spectroscopic analysis. Type of series: ADME, organism-based. The settings on record: in vivo. Summed up:
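Single iv dose of 2.5 mg/kg given to F1 mice bearing S37 sarcoma. Skin, muscle, liver, kidney, spleen and tumor taken from three animals each at 0.25, 0.5, 2, 4 and 24 h and read ex vivo by contact local fluorescence spectroscopy. He–Ne 632.8 nm excitation; 640–900 nm integral normalized to backscattered laser signal (FN).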

A short description of series [3]: Phototoxicity against mouse S37 cells implanted in F1 mouse assessed as tumor growth inhibition at 5 mg/kg, iv preincubated for 15 mins with subsequent 150 J/cm2 irradiation measured on day 11 post irradiation relative to control. Type of series: functional. The conditions noted are these: S37, light or radiation study, read-out: TGI. Summed up: as §1
Series [4] can be described thus: Phototoxicity against mouse S37 cells assessed as cell growth inhibition preincubated for 6 hrs with subsequent 10 J/cm2 irradiation followed by incubation in absence of compound for 24 hrs by MTT assay. Type of series: functional. The conditions noted are these: S37, light or radiation study. An outline of the steps:
(§2)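 S37 cells treated with 0.05–28 μM compound added 24 h after plating. After 0.25–6 h incubation, cells were irradiated with a halogen lamp through a KS-19 filter (720 nm) at 21.0 ± 1.0 mW/cm2, 10 J/cm2, with or without removing the compound. MTT read 24 h later; 50% growth inhibition taken as the value, mean of three tests.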
Background: Tetrazolium assays rely on reduction of a dye to a coloured formazan, in cell work by metabolically active cells.

A short description of series [5]: Phototoxicity against rat Sarcoma M1 cells implanted in rat assessed as tumor volume at 2.5 mg/kg, ip administered as single dose on day 11 after inoculation followed by 300 J/cm2 irradiation after 2.5 to 3 hrs measured on day 3 post photodynamic therapy (reference value: 1.6 +/- 0.3 mm3). Type of series: functional. An outline of the steps:
(§3)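 Rats with M1 sarcoma implanted subcutaneously in the left thigh were randomized on day 10, 25 per group. Single ip dose of 2.5 mg/kg on day 11; laser irradiation 2.5–3 h later at 810 nm, 0.51 W/cm2, 300 J/cm2, 10 min over a 1.5 cm field. Five rats sampled per time point for H&E histology, PCNA immunohistochemistry (1:200) and tumor volume. Untreated controls; Student's test, p < 0.05.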

The nature of series [6]: Phototoxicity against mouse S37 cells implanted in F1 mouse assessed as tumor growth inhibition at 5 mg/kg, iv preincubated for 30 mins with subsequent 150 J/cm2 irradiation measured on day 18 post irradiation relative to control. Type of series: functional. The conditions noted are these: S37, light or radiation study, read-out: TGI. Summed up: as §1
Series [7] in a line: Phototoxicity against rat Sarcoma M1 cells implanted in rat assessed as mitotic index at 2.5 mg/kg, ip administered as single dose on day 11 after inoculation followed by 300 J/cm2 irradiation after 2.5 to 3 hrs measured on day 3 post photodynamic therapy (reference value: 1.84 +/- 0.04%). Type of series: functional. Summed up: as §3
Series [8] in a line: Phototoxicity against rat Sarcoma M1 cells implanted in rat assessed as volume of tumor parenchyma at 2.5 mg/kg, ip administered as single dose on day 11 after inoculation followed by 300 J/cm2 irradiation after 2.5 to 3 hrs measured on day 1 post photodynamic therapy by hematoxylin and eosin staining based assay (reference value: 69 +/- 6%). Type of series: functional. An outline of the steps: (§4)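 Rat M1 sarcoma was implanted subcutaneously in the left thigh, with randomisation on day 10. A single 2.5 mg/kg ip dose was given on day 11, then 810 nm laser (0.51 W/cm2, 300 J/cm2, 10 min) after 2.5−3 h. Tumours were sectioned on days 1, 3 and 12 after PDT (controls days 12, 14, 23), five animals per point. Parenchyma and necrotic zone volumes were estimated on hematoxylin and eosin staining.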

Series [9] can be described thus: Phototoxicity against mouse S37 cells implanted in F1 mouse assessed as tumor growth inhibition at 5 mg/kg, iv preincubated for 30 mins with subsequent 150 J/cm2 irradiation measured on day 15 post irradiation relative to control. Type of series: functional. The conditions noted are these: S37, light or radiation study, read-out: TGI. An outline of the steps:
as §1

Series [10] in a line: Phototoxicity against rat Sarcoma M1 cells implanted in rat assessed as volume of tumor necrotic zones at 2.5 mg/kg, ip administered as single dose on day 11 after inoculation followed by 300 J/cm2 irradiation after 2.5 to 3 hrs measured on day 3 post photodynamic therapy (reference value: 30 +/- 4%). Type of series: functional. Summed up: as §4
Series [11] is described as follows: Phototoxicity against mouse S37 cells implanted in F1 mouse assessed as tumor growth inhibition at 5 mg/kg, iv preincubated for 30 mins with subsequent 150 J/cm2 irradiation measured on day 11 post irradiation relative to control. Type of series: functional. The settings on record: S37, light or radiation study, read-out: TGI. An outline of the steps:
as §1

Series [12] is described as follows: Phototoxicity against mouse S37 cells implanted in F1 mouse assessed as tumor growth inhibition at 5 mg/kg, iv preincubated for 30 mins with subsequent 150 J/cm2 irradiation measured on day 8 post irradiation relative to control. Type of series: functional. The settings on record: S37, light or radiation study, read-out: TGI. An outline of the steps:
as §1

The nature of series [13]: Phototoxicity against mouse S37 cells implanted in F1 mouse assessed as tumor growth inhibition at 5 mg/kg, iv preincubated for 30 mins with subsequent 150 J/cm2 irradiation measured on day 20 post irradiation relative to control. Type of series: functional. The settings on record: S37, light or radiation study, read-out: TGI. An outline of the steps:
as §1

Series [14] deals with Sarcoma M1. The series can be described thus: Phototoxicity against rat Sarcoma M1 cells implanted in rat assessed as tumor vasculature disruption at 2.5 mg/kg, ip administered as single dose on day 11 post inoculation followed by 300 J/cm2 irradiation after 2.5 to 3 hrs measured on day 2 post photodynamic therapy by CD31 dependent immunoimgaing. Type of series: functional, organism-based.

Series [15] in a line: Phototoxicity against rat Sarcoma M1 cells implanted in rat assessed as volume of PCNA-positive cells in tumor parenchyma at 2.5 mg/kg, ip administered as single dose on day 11 after inoculation followed by 300 J/cm2 irradiation after 2.5 to 3 hrs measured on day 3 post photodynamic therapy (reference value: 81 +/- 3%). Type of series: functional. Summed up: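 Female rats bearing subcutaneous M1 sarcoma in the left thigh were randomised on day 10. They received 2.5 mg/kg ip on day 11. Laser irradiation (810 nm, 0.51 W/cm2, 300 J/cm2, 1.5 cm field, 10 min) followed 2.5−3 h later. PCNA-positive parenchyma was scored by immunohistochemistry (mouse anti-PCNA PC10, 1:200, biotin−extravidin−peroxidase) on post-PDT days 1, 3 and 12, with five animals per time point.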

A short description of series [16]: Phototoxicity against rat Sarcoma M1 cells implanted in rat assessed as tumor volume at 2.5 mg/kg, ip administered as single dose on day 11 after inoculation followed by 300 J/cm2 irradiation after 2.5 to 3 hrs measured on day 1 post photodynamic therapy (reference value: 1.22 +/- 0.18 mm3). Type of series: functional. An outline of the steps: as §3
A short description of series [17]: Phototoxicity against mouse S37 cells assessed as cell growth inhibition preincubated for 4 hrs with subsequent 10 J/cm2 irradiation followed by incubation in absence of compound for 24 hrs by MTT assay. Type of series: functional. The settings on record: S37, light or radiation study. An outline of the steps:
as §2

The source made the active and inactive calls. No cut-off for these calls is given here.

Broadly, the CC50 is the concentration giving 50% cytotoxicity. Take `CCCO/N=C(\C)c1c(C)c2cc3nc(c4c5[nH]c(cc6nc(cc1[nH]2)[C@H](C)[C@H]6CC)c(C)c5C(=O)N(OCCC)C4=O)[C@@H](CCC(=O)OC)[C@@H]3C`: the inhibition in vivo at 2.5 mg/kg in series [1] was determined as 100%. In addition, the Drug uptake entry in series [2] was “Active”. For the same compound, the inhibition in vivo at 5 mg/kg in [3] is 100%. Besides, in [4], the CC50 amounted to 110 nM.

Turning to `CCCO/N=C(\C)c1c(C)c2cc3nc(c4c5[nH]c(cc6nc(cc1[nH]2)[C@@H](C)[C@@H]6CC)c(C)c5C(=O)N(OCCC)C4=O)[C@H](CCC(=O)NCCSSCCNC(=O)CC[C@@H]1c2nc(cc4[nH]c(cc5nc(cc6[nH]c7c2C(=O)N(OCCC)C(=O)c7c6C)[C@H](CC)[C@H]5C)c(/C(C)=N/OCCC)c4C)[C@H]1C)[C@H]3C`, the Activity in series [5] stood at 0.59 mm3; in [7], 1.84%; in series [8] it was 39%; in series [10], 77%; in series [15] it was 38%; in [16] it was 1.13 mm3. For the same compound, the inhibition in vivo at 5 mg/kg in [6], in [9], in series [11], in series [12] and in series [13] was 100% throughout. Besides, the outcome in [14] was Active. In addition, in series [17], the CC50 is 50 nM.
